The results in this text go back to ChEMBL document CHEMBL1130071, “Pyrrolomorphinans as delta opioid receptor antagonists. The role of steric hindrance in conferring selectivity” (J Med Chem, 1997).

The Ki is the equilibrium dissociation constant of an inhibitor or competing ligand from its target. A higher Ki goes with weaker binding.

Experiment [1] addresses Mu-type opioid receptor (Cavia porcellus) (UniProt P97266). The experiment can be described thus: Agonist activity against guinea pig ileum Opioid receptor mu 1. In kind it is functional, tissue-based. The gist of the method:
(§1)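 Agonist activity in MVD or GPI preparations; ligands that were not full agonists tested at 1 µM, activity expressed as percent of maximal response.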

Experiment [2] has as its target Kappa-type opioid receptor (Mus musculus, UniProt P33534). The experiment can be described thus: Binding affinity against Opioid receptor kappa 1 binding in ICR mouse brain membranes using the radioligand [3H]U-69593. In kind it is cell membranes, Membrane. The gist of the method:
(§2)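 Competition binding on ICR mouse brain membranes using selective radioligands: [3H]naltrindole (δ), [3H]DAMGO (μ), [3H]U69593 (κ). Ki reported as mean ± SEM of at least three determinations.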

Experiment [3] deals with Delta-type opioid receptor (Mus musculus) (UniProt P32300). Nature of the experiment: Activity against Opioid receptor delta 1 on electrically stimulated mouse vas deferens using DADLE as agonist. It is filed as functional, tissue-based. The gist of the method:
(§3)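 Antagonist test in electrically stimulated smooth muscle, DADLE in MVD, morphine or ethylketazocine in GPI: ligand (100 nM) preincubated with the preparation 15 min before agonist testing. IC50 ratio = agonist IC50 with test compound / control IC50 in same preparation; Ke = [antagonist]/(IC50 ratio − 1).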

The target of experiment [4] is Delta-type opioid receptor (Mus musculus, UniProt P32300). Nature of the experiment: Binding affinity against Opioid receptor delta 1 receptor binding in ICR mouse brain membranes using the radioligand [3H]naltrindole. It is filed as cell membranes, Membrane. The method, boiled down: as §2
The target in another experiment is Mu-type opioid receptor (Mus musculus, UniProt P42866). The experiment can be described thus: Binding affinity against Opioid receptor mu 1 binding in ICR mouse brain membranes using the radioligand [3H][Ala2,Glyol5]enkephalin. In kind it is cell membranes, Membrane. The method, boiled down:
as §2

Experiment [5] deals with Kappa-type opioid receptor (Homo sapiens) (UniProt P41145). Nature of the experiment: Selectivity ratio measured as the delta IC50 to that of kappa IC50 values. In kind it is functional.
The target of experiment [6] is Delta-type opioid receptor (Homo sapiens) (UniProt P41143). Nature of the experiment: Selectivity ratio measured as the kappa Ki to that of delta Ki values. The gist of the method: (§4)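 Ki selectivity ratio = Ki at κ or μ (ICR mouse brain membranes, [3H]U69593 or [3H]DAMGO) divided by Ki at δ ([3H]naltrindole competition).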
Experiment [7] shares this target. The experiment can be described thus: Selectivity ratio measured as the mu Ki to that of delta Ki values. The method, boiled down: as §4
The target in experiment [8] is Mu-type opioid receptor (Homo sapiens) (UniProt P35372). The experiment can be described thus: Selectivity ratio measured as the delta IC50 to that of mu IC50 values. In kind it is functional.
Experiment [9] addresses Delta-type opioid receptor (Mus musculus) (UniProt P32300). Nature of the experiment: Agonist activity in mouse vas deferens assay relative to DADLE. It is filed as functional, tissue-based. The gist of the method: as §1
Experiment [10] deals with Kappa-type opioid receptor (Cavia porcellus) (UniProt P41144). The experiment can be described thus: Agonist activity against guinea pig ileum kappa receptor relative to ethylketazocine. It is filed as functional, tissue-based. The gist of the method: as §1
Experiment [11] has as its target Mu-type opioid receptor (Cavia porcellus) (UniProt P97266). Nature of the experiment: Agonist guinea pig ileum (Opioid receptor mu 1). It is filed as functional, tissue-based. The gist of the method:
as §1

Experiment [12] has the same target. The experiment can be described thus: Agonist guinea pig ileum. It is filed as functional, tissue-based. The method, boiled down: as §1
For experiment [13], the target named is Kappa-type opioid receptor (Cavia porcellus) (UniProt P41144). The experiment can be described thus: Activity against Opioid receptor kappa 1 on electrically stimulated guinea pig ileum using ethylketazocine as the standard agonist. In kind it is functional, tissue-based. The method, boiled down: as §3
Experiment [14] addresses Mu-type opioid receptor (Cavia porcellus) (UniProt P97266). The experiment can be described thus: Activity against mu receptor on electrically stimulated guinea pig ileum using morphine as the standard agonist (Opioid receptor mu 1). In kind it is functional, tissue-based. The method, boiled down:
as §3

Sequence of Kappa-type opioid receptor (Homo sapiens) (P41145 whole entry): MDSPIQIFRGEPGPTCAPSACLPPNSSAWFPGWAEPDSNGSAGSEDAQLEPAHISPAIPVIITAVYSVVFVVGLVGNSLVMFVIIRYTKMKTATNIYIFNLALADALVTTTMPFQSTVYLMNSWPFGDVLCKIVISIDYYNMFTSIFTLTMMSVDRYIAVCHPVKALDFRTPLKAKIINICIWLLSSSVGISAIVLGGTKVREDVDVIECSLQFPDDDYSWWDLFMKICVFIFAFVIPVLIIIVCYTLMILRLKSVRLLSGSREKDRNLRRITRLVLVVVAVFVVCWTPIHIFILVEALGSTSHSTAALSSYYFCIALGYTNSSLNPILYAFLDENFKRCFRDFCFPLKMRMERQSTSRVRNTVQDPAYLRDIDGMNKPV
Sequence of Kappa-type opioid receptor (Cavia porcellus) (P41144 whole entry): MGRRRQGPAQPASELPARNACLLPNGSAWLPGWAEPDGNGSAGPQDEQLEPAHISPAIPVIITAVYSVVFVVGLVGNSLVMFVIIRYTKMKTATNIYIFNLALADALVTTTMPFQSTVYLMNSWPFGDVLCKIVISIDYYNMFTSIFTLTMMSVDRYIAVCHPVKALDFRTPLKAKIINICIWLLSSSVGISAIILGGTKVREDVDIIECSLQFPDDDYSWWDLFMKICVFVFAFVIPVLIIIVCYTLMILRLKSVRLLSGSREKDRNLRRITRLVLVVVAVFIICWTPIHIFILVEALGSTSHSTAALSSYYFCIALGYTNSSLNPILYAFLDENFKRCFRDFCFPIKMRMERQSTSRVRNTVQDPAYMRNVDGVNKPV
Sequence of Kappa-type opioid receptor (P33534 whole entry): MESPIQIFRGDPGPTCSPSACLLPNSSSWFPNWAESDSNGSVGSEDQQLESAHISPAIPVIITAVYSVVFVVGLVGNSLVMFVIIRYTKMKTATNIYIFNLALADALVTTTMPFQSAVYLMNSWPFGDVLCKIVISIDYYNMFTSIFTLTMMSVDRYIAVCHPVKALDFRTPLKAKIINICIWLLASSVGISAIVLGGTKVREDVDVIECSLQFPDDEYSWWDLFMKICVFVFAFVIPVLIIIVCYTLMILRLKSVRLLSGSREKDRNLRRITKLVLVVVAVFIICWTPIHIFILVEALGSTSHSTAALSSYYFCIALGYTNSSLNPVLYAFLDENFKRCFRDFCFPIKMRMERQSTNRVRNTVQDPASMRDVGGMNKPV
Sequence of Mu-type opioid receptor (Cavia porcellus) (P97266 whole entry): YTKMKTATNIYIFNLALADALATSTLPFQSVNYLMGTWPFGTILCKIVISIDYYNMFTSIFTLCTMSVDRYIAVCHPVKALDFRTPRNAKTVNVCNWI
Sequence of Delta-type opioid receptor (Homo sapiens) (P41143 whole entry): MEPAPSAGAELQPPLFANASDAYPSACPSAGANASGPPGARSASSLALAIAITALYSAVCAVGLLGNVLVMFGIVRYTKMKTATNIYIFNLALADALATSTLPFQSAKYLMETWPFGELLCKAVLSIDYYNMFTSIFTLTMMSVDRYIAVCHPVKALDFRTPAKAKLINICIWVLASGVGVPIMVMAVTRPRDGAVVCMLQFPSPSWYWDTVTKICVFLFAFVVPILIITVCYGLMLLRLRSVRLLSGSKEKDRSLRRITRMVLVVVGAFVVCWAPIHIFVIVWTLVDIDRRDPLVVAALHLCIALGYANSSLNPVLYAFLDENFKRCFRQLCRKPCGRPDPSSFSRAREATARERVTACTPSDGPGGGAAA
Sequence of Mu-type opioid receptor (P42866 whole entry): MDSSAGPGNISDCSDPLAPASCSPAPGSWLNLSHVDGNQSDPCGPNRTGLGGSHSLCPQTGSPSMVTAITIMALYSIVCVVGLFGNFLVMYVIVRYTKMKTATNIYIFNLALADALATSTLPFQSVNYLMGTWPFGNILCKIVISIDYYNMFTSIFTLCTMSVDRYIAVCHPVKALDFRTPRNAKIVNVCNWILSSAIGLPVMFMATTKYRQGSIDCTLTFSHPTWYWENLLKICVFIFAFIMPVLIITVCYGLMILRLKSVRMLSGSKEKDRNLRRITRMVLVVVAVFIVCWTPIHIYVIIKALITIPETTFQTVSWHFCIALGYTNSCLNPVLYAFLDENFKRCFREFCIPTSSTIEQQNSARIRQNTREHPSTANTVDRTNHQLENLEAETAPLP
Sequence of Mu-type opioid receptor (Homo sapiens) (P35372 whole entry): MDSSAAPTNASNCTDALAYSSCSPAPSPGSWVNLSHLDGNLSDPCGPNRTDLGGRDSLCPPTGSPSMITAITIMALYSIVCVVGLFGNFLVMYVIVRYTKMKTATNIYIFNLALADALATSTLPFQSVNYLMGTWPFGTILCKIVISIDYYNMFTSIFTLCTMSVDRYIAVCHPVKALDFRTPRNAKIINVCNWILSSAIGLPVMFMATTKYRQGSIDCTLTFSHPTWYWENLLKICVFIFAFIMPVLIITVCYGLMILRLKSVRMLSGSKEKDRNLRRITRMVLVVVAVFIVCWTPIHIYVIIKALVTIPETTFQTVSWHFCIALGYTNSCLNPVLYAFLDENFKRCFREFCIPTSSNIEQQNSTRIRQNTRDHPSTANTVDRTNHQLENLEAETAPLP
Sequence of Delta-type opioid receptor (Mus musculus) (P32300 whole entry): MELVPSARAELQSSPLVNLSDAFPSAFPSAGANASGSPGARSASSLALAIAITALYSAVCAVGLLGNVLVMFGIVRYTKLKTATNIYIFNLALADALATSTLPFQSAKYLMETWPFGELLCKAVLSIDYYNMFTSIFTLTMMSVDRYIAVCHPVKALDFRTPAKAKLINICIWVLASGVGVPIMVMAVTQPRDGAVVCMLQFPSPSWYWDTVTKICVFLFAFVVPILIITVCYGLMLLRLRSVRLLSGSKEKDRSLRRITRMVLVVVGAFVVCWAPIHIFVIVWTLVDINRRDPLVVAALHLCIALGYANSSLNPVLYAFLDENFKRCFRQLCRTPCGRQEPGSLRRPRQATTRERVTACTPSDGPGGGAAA
Sequence of Delta-type opioid receptor (P32300 whole entry): as above

`CCCCc1c(C)[nH]c2c1C[C@@]1(O)C3Cc4ccc(O)c5c4C1(CCN3CC1CC1)[C@H]2O5` (stereo not given in full): the values for the IC50 ratio in experiment [1], in experiment [9] and in experiment [10] were 2.1, 16.8 and 0.95, respectively. Further, the Ki in experiment [2] came out at 39 nM; in [4], 12 nM; on Mu-type opioid receptor it was 57 nM. In addition, the Ke in experiment [3] came out at 6.7 nM. Further, the Selectivity ratio in experiment [5] is 17; in [6], 3.3; in [7], 4.8; in experiment [8] it was 8.

Turning to `Oc1ccc2c3c1O[C@H]1c4[nH]c(-c5ccccc5)c(-c5ccccc5)c4C[C@@]4(O)C(C2)N(CC2CC2)CCC314` (stereo not given in full), the IC50 ratio in experiment [11] amounted to 1.2; in [12], 1.1; in experiment [9] it was 1.4. Besides, the Selectivity ratio in experiment [5] and in experiment [8] was 1 each time.

`CC(C)Cc1[nH]c2c(c1-c1ccccc1)C[C@@]1(O)C3Cc4ccc(O)c5c4C1(CCN3CC1CC1)[C@H]2O5` (stereo not given in full): the IC50 ratio in [1] came to 4.1; in [9], 0.76; in experiment [10] it was 1.3. The Selectivity ratio in [5] and in [8] was 0.2 throughout.

On to `Cn1c2c(c3c1[C@@H]1Oc4c(O)ccc5c4C14CCN(CC1CC1)C(C5)[C@]4(O)C3)CCCC2` (stereo not given in full), for which the Ke came out at 254 nM in [13] and 158 nM in experiment [14].

In the case of `Cc1[nH]c2c(c1C)C[C@@]1(O)C3Cc4ccc(O)c5c4C1(CCN3CC1CC1)[C@H]2O5` (stereo not given in full), the IC50 ratio in experiment [1] came out at 1.5; in experiment [9], 7.7; in experiment [10], 1.4. The Ki came to 22 nM in experiment [2], 0.41 nM in experiment [4] and 39 nM at Mu-type opioid receptor. Besides, in [3], the Ke was 14.8 nM. Moreover, the Selectivity ratio in [5] came to 7; in [6], 53.7; in experiment [7], 95; in experiment [8], 5.

`Oc1ccc2c3c1O[C@H]1c4[nH]cc(-c5ccccc5)c4C[C@@]4(O)C(C2)N(CC2CC2)CCC314` (stereo not given in full): the values for the IC50 ratio in [1], in experiment [9] and in [10] were 2.3, 1.5 and 2.1, respectively. The Ki in [2] was determined as 45 nM; in [4], 2.7 nM; on Mu-type opioid receptor it was 21 nM. Moreover, the Selectivity ratio in experiment [5] is 0.7; in [6], 16.7; in experiment [7], 7.8; in experiment [8], 0.7.

With `Cc1c(CC(C)C)[nH]c2c1C[C@@]1(O)C3Cc4ccc(O)c5c4C1(CCN3CC1CC1)[C@H]2O5` (stereo not given in full), the IC50 ratio in experiment [1] was 380; in [9], 32; in experiment [10] it was 380. Besides, the Ke in experiment [3] is 3.3 nM.

Consider `Cc1[nH]c2c(c1Cc1ccccc1)C[C@@]1(O)C3Cc4ccc(O)c5c4C1(CCN3CC1CC1)[C@H]2O5` (stereo not given in full), for which the IC50 ratio in [1] is 1.3; in experiment [9], 50; in experiment [10], 1.3. For the same molecule, the Ki in [2] was determined as 41 nM; in [4], 0.35 nM; on Mu-type opioid receptor, 28 nM. Besides, the Ke in experiment [3] is 2.1 nM. Moreover, the Selectivity ratio is 50 in [5], 117 in experiment [6], 80 in experiment [7] and 50 in experiment [8].

`O=C1/C(=C/c2ccccc2)C[C@@]2(O)[C@H]3Cc4ccc(O)c5c4[C@@]2(CCN3CC2CC2)[C@H]1O5`: the results for the Selectivity ratio in experiment [5] and in experiment [8] were 18 and 2.7, respectively.

`Oc1ccc2c3c1O[C@H]1c4[nH]c5ccccc5c4C[C@@]4(O)[C@@H](C2)N(CC2CC2)CC[C@]314` [NALTRINDOLE]: the inhibition constant (Ki) in experiment [2] was determined as 355 nM; in experiment [4] it was 0.04 nM; on Mu-type opioid receptor, 6.1 nM.

Turning to `CCCCc1c(CC(C)C)[nH]c2c1C[C@@]1(O)C3Cc4ccc(O)c5c4C1(CCN3CC1CC1)[C@H]2O5` (stereo not given in full), the IC50 ratio was determined as 0.76 in [1], 9.8 in experiment [9] and 0.99 in experiment [10]. Further, the Ke in experiment [3] turned out to be 11.4 nM. Moreover, the Selectivity ratio in experiment [5] and in [8] was 10 in each case.

Take `Cc1[nH]c2c(c1-c1ccccc1)C[C@@]1(O)C3Cc4ccc(O)c5c4C1(CCN3CC1CC1)[C@H]2O5` (stereo not given in full): the IC50 ratio was 0.9 in experiment [1], 1.6 in [9] and 0.98 in [10]. Further, the Selectivity ratio in experiment [5] and in experiment [8] was 1.6 throughout.

Regarding `Oc1ccc2c3c1O[C@H]1c4[nH]ccc4C[C@@]4(O)C(C2)N(CC2CC2)CCC314` (stereo not given in full), the results for the Ke in experiment [13], in experiment [3] and in [14] were 3.2 nM, 3.2 nM and 0.65 nM, respectively. The Selectivity ratio in experiment [5] worked out at 0.17; in experiment [8], 0.03.
